The source made the active and inactive calls.
Legend:
Staphylococcus aureus [1] = test: Antibacterial activity against multidrug resistant Staphylococcus aureus ATCC BAA-44 at >100 uM passaged for 12 days in fresh liquid media supplemented with compound; type: functional, organism-based
E. coli GroEL/ES [2] = target: T1, E. coli GroEL/ES (Escherichia coli, UniProt P0A6F5); test: (§1) Inhibition of Escherichia coli GroEL expressed in Escherichia coli DH5alpha/Escherichia coli GroES expressed in Escherichia coli BL21 (DE3) assessed as reduction in GroEL/GroES-mediated denatured rhodanese refolding by measuring rhodanese enzyme activity after 45 mins by spectrometric analysis
How it was run: (§2)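 Coupled refolding assay: denatured rhodanese or MDH refolded by GroEL/ES (50 nM GroEL tetradecamer, 700 nM subunits), read-out via enzymatic activity of refolded substrate; counter-screened against native enzyme activity. IC₅₀ as back-calculated mean of log-transformed replicate values.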

[3] = Binding affinity to Escherichia coli GroEL expressed in Escherichia coli DH5alpha by ITC assay
How it was run: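 ITC at 20°C: 400 µM GroEL (monomer) in syringe titrated into 50 µM compound in cell, matched buffer 20 mM HEPES pH 7.4, 50 mM KCl, 10 mM MgCl₂, 1% DMSO; 0.4 µL first injection discarded, then 2.0 µL injections at 3-min intervals, 600 rpm. Single-site fit gave Kd, n, ΔH, ΔS; five or six replicates.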

Staphylococcus aureus [4] = test: Antibacterial activity against multidrug resistant Staphylococcus aureus ATCC BAA-44 after 6 to 8 hrs; type: functional, organism-based
E. coli GroEL/ES [5] = target: T1, E. coli GroEL/ES; test: as §1, with “coliDH5alpha/Escherichia” for “coli DH5alpha/Escherichia”, “MDH” for “rhodanese”, “activity using sodium mesoxalate as substrate” for “activity”, “20 to 40” for “45”; how it was run: as §2
[6] = target: T2, Thiosulfate sulfurtransferase (Homo sapiens, UniProt Q16762); test: Inhibition of refolded rhodanese (unknown origin) preincubated with Escherichia coli GroEL/GroES for 60 mins by measuring […] after 20 to 40 mins by spectrometric analysis
T2 sequence (Q16762 whole entry): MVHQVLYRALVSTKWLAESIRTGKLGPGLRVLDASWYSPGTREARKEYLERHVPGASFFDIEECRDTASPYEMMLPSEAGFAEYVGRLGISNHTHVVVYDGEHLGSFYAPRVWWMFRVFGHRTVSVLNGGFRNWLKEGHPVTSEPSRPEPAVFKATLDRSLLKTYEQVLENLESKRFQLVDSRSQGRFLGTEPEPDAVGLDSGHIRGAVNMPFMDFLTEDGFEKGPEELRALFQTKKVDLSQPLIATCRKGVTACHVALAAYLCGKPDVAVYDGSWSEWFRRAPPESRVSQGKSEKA

Acinetobacter baumannii = test: Antibacterial activity against Acinetobacter baumannii ATCC 19606 after 24 hrs; type: functional, organism-based; settings: for Activity: ATCC 19606 = CIP 70.34 = JCM 6841
How it was run: (§3)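 Stagnant liquid-culture proliferation assay at 37°C in broth cation-adjusted with 25 mg/L Ca²⁺ and 12.5 mg/L Mg²⁺, with compounds stamped into the wells. […] OD600 turbidity was read at 6–8 h (K. pneumoniae, E. cloacae, P. aeruginosa) or 24 h (A. baumannii). EC50 came from non-linear regression, averaged in log form over replicates.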

HSP60/HSP10 = HSP60/HSP10 (Homo sapiens, UniProt P10809); test: Inhibition of human N-terminal octa-His-tagged HSP60 expressed in Escherichia coli Rosetta(DE3) pLysS/human HSP10 expressed in Escherichia coli Rosetta(DE3) assessed as reduction in HSP60/HSP10-mediated denatured MDH refolding by measuring MDH enzyme activity using sodium mesoxalate as substrate after 40 to 60 mins by spectrometric analysis
How it was run: (§4)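 Chaperonin-mediated refolding of denatured MDH, coupled to MDH enzymatic activity as the reporter. Human HSP60/10 (HSP60 without its 26-residue mitochondrial signal peptide) or E. coli GroEL/ES was used, with GroEL tetradecamer at 50 nM (700 nM subunits) during the refolding cycle. IC50s from replicate dose-response curves were averaged as logs after ROUT outlier removal.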

[7] = Inhibition of refolded MDH (unknown origin) preincubated with Escherichia coli GroEL/GroES for 45 mins using sodium mesoxalate as substrate by spectrometric analysis; design: species or system Homo sapiens; how it was run: as §4
[8] = Cytotoxicity against human THLE3 cells after 48 hrs by Alamar blue assay; type: cell-based
How it was run: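 THLE-3 cells, grown in BEBM with the BEGM kit and 10% FBS, were seeded at 1,500 cells/well and allowed 24 h at 37°C, 5% CO2. Compounds were then added at 100 µM to 46 nM final (3-fold steps, 0.1% DMSO) for 48 h. […] CC50 is the log-average of at least triplicate runs.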

Klebsiella pneumoniae = test: Antibacterial activity against Klebsiella pneumoniae ATCC 13883 after 6 to 8 hrs; type: functional, organism-based; how it was run: as §3
Pseudomonas aeruginosa = test: Antibacterial activity against Pseudomonas aeruginosa ATCC 10145 after 6 to 8 hrs; type: functional, organism-based; how it was run: as §3
Enterobacter cloacae = test: Antibacterial activity against Enterobacter cloacae subsp. cloacae ATCC 13047 after 6 to 8 hrs; type: functional, organism-based; how it was run: as §3
Staphylococcus aureus [9] = test: Antibacterial activity against multidrug resistant Staphylococcus aureus ATCC BAA-44 at >100 uM passaged for 12 days in fresh liquid media supplemented with compound followed by re-culturing for 24 hrs on agar and another 24 hrs in liquid medium; type: functional, organism-based
How it was run: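 After 12-day serial passage under compound, resistant culture regrown without inhibitor 24 h on agar then 24 h in liquid medium, then retested for growth inhibition; % growth inhibition averaged (±SD) from 4 replicates.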

[10] = Selectivity index, ratio of CC50 for human THLE3 cells to EC50 for multidrug resistant Staphylococcus aureus ATCC BAA-44; type: toxicity; settings: read-out: Ratio CC50/EC50

Chain of HSP60/HSP10 (P10809 whole entry): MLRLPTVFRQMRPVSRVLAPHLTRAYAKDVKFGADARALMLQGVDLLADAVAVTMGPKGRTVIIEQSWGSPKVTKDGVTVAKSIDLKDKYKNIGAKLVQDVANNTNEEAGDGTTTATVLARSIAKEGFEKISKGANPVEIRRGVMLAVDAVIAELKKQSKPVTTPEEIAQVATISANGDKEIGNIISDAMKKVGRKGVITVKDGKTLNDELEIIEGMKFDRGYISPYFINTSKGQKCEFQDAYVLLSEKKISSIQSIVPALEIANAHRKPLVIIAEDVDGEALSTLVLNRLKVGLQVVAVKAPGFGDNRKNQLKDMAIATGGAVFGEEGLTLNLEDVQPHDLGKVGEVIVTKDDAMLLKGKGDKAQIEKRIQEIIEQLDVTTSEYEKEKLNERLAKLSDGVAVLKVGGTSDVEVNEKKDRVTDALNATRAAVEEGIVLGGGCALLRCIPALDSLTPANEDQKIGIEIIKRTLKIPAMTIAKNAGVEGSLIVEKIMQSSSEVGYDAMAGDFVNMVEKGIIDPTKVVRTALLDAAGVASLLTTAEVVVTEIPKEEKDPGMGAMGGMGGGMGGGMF
Chain of HSP60/HSP10 (P61604 whole entry, further chain): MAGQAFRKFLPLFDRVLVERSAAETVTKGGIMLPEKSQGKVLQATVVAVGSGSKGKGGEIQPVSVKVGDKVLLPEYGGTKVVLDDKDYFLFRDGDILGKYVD
T1 sequence (P0A6F5 whole entry, looked up): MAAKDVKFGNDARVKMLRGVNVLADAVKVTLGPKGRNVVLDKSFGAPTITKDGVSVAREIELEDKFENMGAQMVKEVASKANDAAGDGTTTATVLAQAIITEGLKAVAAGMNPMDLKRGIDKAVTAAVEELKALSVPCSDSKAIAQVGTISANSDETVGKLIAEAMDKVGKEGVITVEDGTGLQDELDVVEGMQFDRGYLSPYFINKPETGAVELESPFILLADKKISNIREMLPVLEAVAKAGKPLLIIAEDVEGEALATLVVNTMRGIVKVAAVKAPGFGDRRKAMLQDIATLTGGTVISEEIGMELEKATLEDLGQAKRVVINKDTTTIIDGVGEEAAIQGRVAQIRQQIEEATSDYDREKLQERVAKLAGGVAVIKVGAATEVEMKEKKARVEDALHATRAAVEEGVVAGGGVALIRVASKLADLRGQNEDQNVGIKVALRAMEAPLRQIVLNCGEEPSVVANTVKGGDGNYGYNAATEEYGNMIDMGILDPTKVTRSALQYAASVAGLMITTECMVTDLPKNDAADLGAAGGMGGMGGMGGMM

Compound | EC50 (Staphylococcus aureus [4]) | IC50 [6] | IC50 (HSP60/HSP10) | IC50 [7] | CC50 at 48 h [8] | Activity (Acinetobacter baumannii) | Activity (Klebsiella pneumoniae) | Activity (Pseudomonas aeruginosa) | Activity (Enterobacter cloacae) | further results
NCc1ccc(S(=O)(=O)Nc2ccc(-c3nc4cc(NS(=O)(=O)c5ccc(Cl)s5)ccc4o3)cc2)cc1 | 19 µM |  |  |  |  |  |  |  |  | Activity (Staphylococcus aureus [1]): Active; IC50 (E. coli GroEL/ES [2]): 3.2 µM; Kd [3]: 0.036 µM; IC50 (E. coli GroEL/ES [5]): 1.3 µM
NCc1ccc(S(=O)(=O)Nc2ccc3oc(-c4ccc(NS(=O)(=O)c5ccc(Cl)s5)cc4)nc3c2)cc1 |  |  |  |  |  |  |  |  |  | Kd [3]: 0.15 µM; IC50 (E. coli GroEL/ES [5]): 3.1 µM
O=S(=O)(Nc1ccc(-c2nc3cc(NS(=O)(=O)c4ccc(Cl)s4)ccc3o2)cc1)c1ccc(Cl)c(C(F)(F)F)c1 | 2 µM | > 100 µM | 6.1 µM | > 63 µM | 22 µM |  |  |  |  | EC50 (Acinetobacter baumannii; ATCC 19606 = CIP 70.34 = JCM 6841, 24 h): 37 µM
O=S(=O)(Nc1ccc2oc(-c3ccc(NS(=O)(=O)c4ccc(Cl)s4)cc3)nc2c1)c1ccc(Cl)c(C(F)(F)F)c1 | 2.2 µM | > 100 µM | 2.4 µM | 40 µM | 27 µM |  |  |  |  | 
O=S(=O)(Nc1ccc(-c2nc3cc(NS(=O)(=O)c4ccc(Cl)cc4)ccc3o2)cc1)c1ccc(Cl)cc1 | 3.5 µM | > 100 µM |  | > 63 µM | 18 µM | inactive | inactive | inactive | inactive | 
O=S(=O)(Nc1ccc2oc(-c3ccc(NS(=O)(=O)c4cccc5nonc45)cc3)nc2c1)c1ccc(Cl)s1 | 4.5 µM | 72 µM | 11 µM | > 63 µM | 69 µM |  |  |  |  | 
O=[N+]([O-])c1cc(S(=O)(=O)Nc2ccc3oc(-c4ccc(NS(=O)(=O)c5ccc(Cl)s5)cc4)nc3c2)ccc1Cl | 0.97 µM | > 100 µM | 1 µM | 37 µM | 11 µM |  |  |  |  | IC50 (E. coli GroEL/ES [2]): 1 µM
O=[N+]([O-])c1cc(S(=O)(=O)Nc2ccc(-c3nc4cc(NS(=O)(=O)c5ccc(Cl)s5)ccc4o3)cc2)ccc1Cl | 1.7 µM | 53 µM | 2.1 µM | 34 µM | 17 µM |  |  |  |  | Activity (Staphylococcus aureus [9]): Active; IC50 (E. coli GroEL/ES [2]): 2 µM; selectivity ratio [10]: 10; IC50 (E. coli GroEL/ES [5]): 1.5 µM
O=S(=O)(Nc1ccc(-c2nc3cc(NS(=O)(=O)c4cccc(C(F)(F)F)c4)ccc3o2)cc1)c1cccc(C(F)(F)F)c1 | 2 µM | > 100 µM | 58 µM | > 63 µM | 24 µM | inactive | inactive | inactive | inactive | 
O=S(=O)(Nc1ccc(-c2nc3cc(NS(=O)(=O)c4ccc(Cl)s4)ccc3o2)cc1)c1cccc(C(F)(F)F)c1 | 2.3 µM | > 100 µM |  | > 63 µM | 27 µM |  |  |  |  | 
O=S(=O)(Nc1ccc2oc(-c3ccc(NS(=O)(=O)c4ccc(Cl)s4)cc3)nc2c1)c1cccc(C(F)(F)F)c1 | 1.1 µM | > 100 µM | 5 µM | 43 µM | 36 µM |  |  |  |  | IC50 (E. coli GroEL/ES [5]): 6.7 µM
O=S(=O)(Nc1ccc2oc(-c3ccc(NS(=O)(=O)c4ccc5ncsc5c4)cc3)nc2c1)c1ccc2scnc2c1 |  |  |  |  |  | inactive | inactive | inactive | inactive | 
O=S(=O)(Nc1ccc(-c2nc3cc(NS(=O)(=O)c4cccc(O)c4)ccc3o2)cc1)c1cccc(O)c1 |  |  |  |  |  | inactive | inactive | inactive | inactive | 
O=S(=O)(Nc1ccc(-c2nc3cc(NS(=O)(=O)c4cccc(Cl)c4)ccc3o2)cc1)c1cccc(Cl)c1 |  |  |  |  |  | inactive | inactive | inactive | inactive | 
O=S(=O)(Nc1ccc2oc(-c3ccc(NS(=O)(=O)c4ccc(Cl)s4)cc3)nc2c1)c1ccc(Cl)c(Cl)c1 | 0.53 µM | > 100 µM | 4.7 µM | > 63 µM | 24 µM |  |  |  |  | IC50 (E. coli GroEL/ES [2]): 6.4 µM; selectivity ratio [10]: 46; IC50 (E. coli GroEL/ES [5]): 5.1 µM
COc1ccc(S(=O)(=O)Nc2ccc(-c3nc4cc(NS(=O)(=O)c5ccc(OC)cc5)ccc4o3)cc2)cc1 |  |  |  |  |  | inactive | inactive | inactive | inactive | 
O=[N+]([O-])c1ccc(S(=O)(=O)Nc2ccc(-c3nc4cc(NS(=O)(=O)c5ccc([N+](=O)[O-])cc5)ccc4o3)cc2)cc1 | 7.3 µM | > 100 µM | 51 µM | > 63 µM | 47 µM | inactive | inactive | inactive | inactive | 
O=C(O)c1ccccc1S(=O)(=O)Nc1ccc(-c2nc3cc(NS(=O)(=O)c4ccccc4C(=O)O)ccc3o2)cc1 |  |  |  |  |  | inactive | inactive | inactive | inactive | 
O=S(=O)(Cc1ccccc1)Nc1ccc(-c2nc3cc(NS(=O)(=O)Cc4ccccc4)ccc3o2)cc1 |  |  |  |  |  | inactive | inactive | inactive | inactive | 
O=S(=O)(Nc1ccc(-c2nc3cc(NS(=O)(=O)c4ccc(Cl)s4)ccc3o2)cc1)c1ccc(Cl)s1 | 4.6 µM | > 100 µM | 5.9 µM | 52 µM | 49 µM |  |  |  |  | 

From ChEMBL document CHEMBL4152346, “Sulfonamido-2-arylbenzoxazole GroEL/ES Inhibitors as Potent Antibacterials against Methicillin-Resistant Staphylococcus aureus (MRSA)” (J Med Chem, 2018)
